Reference: ChEMBL document CHEMBL4680268, “Pharmacomodulations of the benzoyl-thiosemicarbazide scaffold reveal antimicrobial agents targeting d-alanyl-d-alanine ligase in bacterio” (Eur J Med Chem, 2020)
pIC50, pKi: −log10 of the molar value. Converted amounts (≈) assume the structure as drawn. The source made the active and inactive calls. The rule behind the calls is not given here.

Legend:
[1] = Inhibition of Ddl in Streptococcus faecalis ATCC 8043 using D-[1-14C]-alanine as substrate preincubated with enzyme for 40 mins followed by substrate and addition and measured after 30 mins by TLC analysis; parameters: species or system Enterococcus faecalis
Staphylococcus aureus [2] = experiment: Antibacterial activity against hospital-acquired vancomycin resistant Staphylococcus aureus VRS-1 assessed as reduction in bacterial growth incubated for 18 to 24 hrs by broth microdilution method; assay type: functional; conditions: time 18-24 hrs
How it was run: (§1)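 Broth microdilution in cation-adjusted Mueller-Hinton broth per CLSI; inoculum 10⁶ bacteria/mL. Two-fold serial dilutions, compound in broth with 5% DMSO mixed 1:1 with bacterial suspension, giving 2.5% DMSO final. Top concentration 0.1, 0.4 or 0.8 mM depending on solubility. Incubated 18–24 h at 37 °C. MIC = lowest concentration preventing visible growth.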

Staphylococcus aureus [3] = experiment: Inhibition of Ddl in Staphylococcus aureus ATCC 25923 assessed as increase in D-Ala/D-Ala-D-Ala ratio at 2 times MIC incubated for 30 mins by UHPLC-MS/MS analysis
How it was run: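 Log-phase S. aureus ATCC 25923 in MHB with 5% DMSO (from OD₆₀₀ 0.05) treated with compound at 2× MIC for 0–30 min; untreated and D-cycloserine 2× MIC controls. Cells chilled, pelleted, washed in M9, lysed in ice-cold MeOH/H₂O/formic acid 80:20:0.1, supernatants derivatized with Marfey's reagent in triplicate; L-Ala, D-Ala, D-Ala-D-Ala quantified by UPLC-MS/MS.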

THP-1 [4] = experiment: Cytotoxicity against human THP-1 cells assessed as reduction in cell viability at 1 times MIC measured after 1 to 2 hrs by trypan blue exclusion assay; assay type: cell-based; conditions: time 1-2 hrs
How it was run: (§2)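 Aliquots taken at 1, 2, 6, 24 h, mixed 1:1 with 0.4% Trypan blue for 5 min; percent blue-stained cells counted by light microscopy. DMSO control; triplicate, mean ± SD.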

Escherichia coli = experiment: Antibacterial activity against Escherichia coli ATCC 25922 assessed as reduction in bacterial growth incubated for 18 to 24 hrs by broth microdilution method; assay type: functional, organism-based; conditions: time 18-24 hrs
How it was run: (§3)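 Microdilution in cation-adjusted Mueller-Hinton broth per CLSI; two-fold compound series in CAMHB with 5% DMSO mixed 1:1 with bacterial suspension, giving 10⁶ bacteria/mL inoculum and 2.5% DMSO final. Top concentrations 0.1, 0.4 or 0.8 mM depending on solubility. Incubated 18–24 h at 37 °C; MIC read as lowest concentration preventing visible growth.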

Enterococcus faecalis [5] = experiment: Antibacterial activity against vancomycin resistant Enterococcus faecalis BM4390 harboring VanB mutant with inactive Ddl and constitutive expression of D-Ala-D-Lac assessed as reduction in bacterial growth incubated for 18 to 24 hrs by broth microdilution method; assay type: functional; conditions: time 18-24 hrs; how it was run: as §1
Cell membrane [6] = experiment: Disruption of bacterial cell membrane in Staphylococcus aureus ATCC 25923 assessed as increase in PI uptake at 5 times MIC measured every 10 mins for 1 hr by PI dye based spectrophotometry
How it was run: (§4)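 Mid-log S. aureus ATCC 25923 (grown in MHB from OD₆₀₀ 0.05) washed into BET buffer (pH 7.5) at 1.11×10⁶ CFU/mL with 12 nM propidium iodide; compound at 1, 2, 5× MIC, 5% DMSO final. SDS 0.5% positive, buffer negative control. Fluorescence (ex 532/em 620 nm) read in the dark every 10 min for 2 h; triplicate.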

Staphylococcus aureus [7] = experiment: Antibacterial activity against methicillin and linezolid resistant Staphylococcus aureus NRS119 assessed as reduction in bacterial growth incubated for 18 to 24 hrs by broth microdilution method; assay type: functional; conditions: time 18-24 hrs; how it was run: as §1
Cell membrane [8] = experiment: Disruption of bacterial cell membrane in Staphylococcus aureus ATCC 25923 assessed as reduction in bacterial colonies at 5X MIC measured after 2 hrs by time-kill kinetics assay
Enterococcus faecalis [9] = experiment: Antibacterial activity against Enterococcus faecalis ATCC 29212 assessed as reduction in bacterial growth incubated for 18 to 24 hrs by broth microdilution method; assay type: functional; conditions: time 18-24 hrs
Staphylococcus aureus [10] = experiment: Antibacterial activity against community-acquired methicillin and erythromycin resistant Staphylococcus aureus SA325 assessed as reduction in bacterial growth incubated for 18 to 24 hrs by broth microdilution method; assay type: functional; conditions: time 18-24 hrs; how it was run: as §1
Enterococcus faecalis [11] = experiment: Antibacterial activity against vancomycin resistant Enterococcus faecalis JH2-2::C1 harboring constitutive expression of Ddl and vanB ligase assessed as reduction in bacterial growth incubated for 18 to 24 hrs by broth microdilution method; assay type: functional; conditions: time 18-24 hrs; how it was run: as §1
Staphylococcus aureus [12] = experiment: Bactericidal activity against Staphylococcus aureus ATCC 25923 assessed as reduction in bacterial growth at 5 times MIC measured after 7 hrs by time kill assay; assay type: functional, organism-based
How it was run: (§5)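 S. aureus ATCC 25923 grown overnight in CAMHB, pelleted, resuspended; compound added at 1, 2 or 5× MIC to give 10⁶ CFU/mL start with 5% DMSO (DMSO-only control). Sampled at 0, 5, 15, 30 min, 1, 2, 7, 24 h; 10-fold PBS dilutions plated on charcoal TSA, counted after 24 h at 37 °C. Bactericidal = ≥3-log₁₀ drop in 24 h; triplicate, mean ± SD.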

Staphylococcus aureus [13] = experiment: Bacteriostatic activity against Staphylococcus aureus ATCC 25923 assessed as reduction in bacterial growth at 1 and 2 times MIC measured upto 24 hrs by time kill assay; assay type: functional, organism-based; conditions: time hrs <=24; how it was run: as §5
[14] = Inhibition of recombinant Enterococcus faecalis C-terminal His6-tagged DdlB expressed in Escherichia coli LMG194 using D-Ala as substrate preincubated with enzyme for 30 mins followed by substrate addition and measured after 20 mins by malachite green based colorimetric analysis
How it was run: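 DdlB (20 mg/L) malachite green phosphate assay: enzyme, inhibitor and 500 µM ATP preincubated 30 min at 30 °C in Tris-HCl pH 7.4 buffer with MgCl₂, KCl and 10% DMSO, then 1 mM D-Ala for 20 min; A650 read. IC₅₀ from 11 concentrations, also run with 0.01% Triton X-100; mean ± SD of triplicates, n ≥ 2; EC₅₀ given where maximal inhibition stayed below 50%.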

Staphylococcus aureus [15] = experiment: Antibacterial activity against hospital-acquired methicillin/ciprofloxacin and moxifloxacin resistant Staphylococcus aureus SA481 assessed as reduction in bacterial growth incubated for 18 to 24 hrs by broth microdilution method; assay type: functional; conditions: time 18-24 hrs; how it was run: as §1
Staphylococcus aureus [16] = experiment: Antibacterial activity against methicillin resistant and vancomycin intermediate resistant Staphylococcus aureus MU50 assessed as reduction in bacterial growth incubated for 18 to 24 hrs by broth microdilution method; assay type: functional; conditions: time 18-24 hrs; how it was run: as §1
Pseudomonas aeruginosa = experiment: Antibacterial activity against Pseudomonas aeruginosa PAO1 assessed as reduction in bacterial growth incubated for 18 to 24 hrs by broth microdilution method; assay type: functional, organism-based; conditions: time 18-24 hrs; how it was run: as §3
[17] = Cytotoxicity against human THP-1 cells assessed as reduction in cell viability at 2 times MIC measured after 1 to 2 hrs by trypan blue exclusion assay; assay type: cell-based; conditions: time 1-2 hrs, read-out: INH; how it was run: as §2
[18] = Solubility of the compound in 1% DMSO at 5XMIC against Staphylococcus aureus ATCC 25923; assay type: physicochemical
Klebsiella pneumoniae = experiment: Antibacterial activity against Klebsiella pneumoniae ATCC700603 assessed as reduction in bacterial growth incubated for 18 to 24 hrs by broth microdilution method; assay type: functional, organism-based; conditions: 700603, time 18-24 hrs; how it was run: as §3
Staphylococcus aureus [19] = experiment: Antibacterial activity against Staphylococcus aureus ATCC 25923 assessed as reduction in bacterial growth incubated for 18 to 24 hrs by broth microdilution method; assay type: functional; conditions: time 18-24 hrs
Enterococcus faecalis [20] = experiment: Antibacterial activity against vancomycin resistant Enterococcus faecalis BM4575 harboring VanE genotype, constitutive expression of Ddl and VanE D-Ala-D-Ser ligase assessed as reduction in bacterial growth incubated for 18 to 24 hrs by broth microdilution method; assay type: functional; conditions: time 18-24 hrs; how it was run: as §1
THP-1 [21] = experiment: Cytotoxicity against human THP-1 cells assessed as reduction in cell viability at 2 to 5 times MIC measured after 6 hrs by trypan blue exclusion assay; assay type: cell-based; conditions: thp-1, 6 h; how it was run: as §2
THP-1 [22] = experiment: Cytotoxicity against human THP-1 cells assessed as reduction in cell viability at 1 times MIC measured after 6 hrs by trypan blue exclusion assay; assay type: cell-based; conditions: thp-1, 6 h; how it was run: as §2
Staphylococcus aureus [23] = experiment: Bactericidal activity against Staphylococcus aureus ATCC 25923 assessed as reduction in bacterial growth at 5 times MIC measured after 24 hrs by time kill assay; assay type: functional, organism-based; how it was run: as §5
Cell membrane [24] = experiment: Disruption of bacterial cell membrane in Staphylococcus aureus ATCC 25923 assessed as increase in PI uptake by measuring increase in fluorescence intensity at 5 times MIC measured every 10 mins for 2 hrs by PI dye based spectrophotometry; how it was run: as §4
Cell membrane [25] = experiment: Disruption of bacterial cell membrane in Staphylococcus aureus ATCC 25923 assessed as increase in PI uptake at 1 to 5 times MIC measured every 10 mins for 2 hrs by PI dye based spectrophotometry; how it was run: as §4

SMILES | MIC (Staphylococcus aureus [2]) [µM] | inhibition (Staphylococcus aureus [3]) | Activity (THP-1 [4]) | Activity (Escherichia coli) | MIC (Enterococcus faecalis [5]) [µM] | MIC (Staphylococcus aureus [7]) [µM] | Activity (Cell membrane [8]) [log10CFU/ml] | MIC (Enterococcus faecalis [9]) [µM] | MIC (Staphylococcus aureus [10]) [µM] | MIC (Enterococcus faecalis [11]) [µM] | Activity (Staphylococcus aureus [13]) | pIC50 [14] | MIC (Staphylococcus aureus [15]) [µM] | MIC (Staphylococcus aureus [16]) [µM] | Activity (Pseudomonas aeruginosa) | cytotoxicity at 2 x MIC [17] [%] | Activity (Klebsiella pneumoniae) | MIC (Staphylococcus aureus [19]) [µM] | MIC (Enterococcus faecalis [20]) [µM] | other results
C[C@@H](CP(=O)(O)[C@@H](C)N)C(=O)O |  |  |  |  |  |  |  |  |  |  |  |  |  |  |  |  |  |  |  | pKi [1]: 5.40
Oc1ccccc1-c1n[nH]c(=S)n1-c1ccc(Cl)c(Cl)c1 | 400 (≈ 135 µg/mL) | Active | Non-Toxic | inactive | > 800 | 400 (≈ 135 µg/mL) | 2 | 400 (≈ 135 µg/mL) | 400 (≈ 135 µg/mL) | 400 (≈ 135 µg/mL) | Active | 3.52 | 800 (≈ 271 µg/mL) | 400 (≈ 135 µg/mL) | inactive | 5 | inactive | 400 (≈ 135 µg/mL) | 400 (≈ 135 µg/mL) | Activity (Cell membrane [6]): Active; Activity (Staphylococcus aureus [12]): Active; solubility [18]: Insoluble
Oc1ccccc1/C=N/NC(=S)Nc1ccc(Cl)c(Cl)c1 | 12.5 (≈ 4.25 µg/mL) | Active | Non-Toxic | inactive | 6.25 (≈ 2.13 µg/mL) | 12.5 (≈ 4.25 µg/mL) | < 1 | 12.5 (≈ 4.25 µg/mL) | 25 (≈ 8.51 µg/mL) | 3.12 (≈ 1.06 µg/mL) | Active | 5.83 | 25 (≈ 8.51 µg/mL) | 25 (≈ 8.51 µg/mL) | inactive | 5 | inactive | 12.5 (≈ 4.25 µg/mL) | 6.25 (≈ 2.13 µg/mL) | Activity (THP-1 [21]): Toxic; Activity (THP-1 [22]): Non-Toxic; Activity (Staphylococcus aureus [23]): Active; Activity (Cell membrane [24]): 15 RFU
N[C@H]1CONC1=O [LEVCYCLOSERINE] | 157 (≈ 16 µg/mL) | Active |  |  | 5020 (≈ 512 µg/mL) | 627 (≈ 64 µg/mL) |  | 1250 (≈ 128 µg/mL) | 1250 (≈ 128 µg/mL) | 5020 (≈ 512 µg/mL) |  | 3.58 | 1250 (≈ 128 µg/mL) | 627 (≈ 64 µg/mL) |  |  |  | 313 (≈ 32 µg/mL) | > 5020 | Activity (Cell membrane [25]): inactive
